The record followed here is ChEMBL document CHEMBL3992522, “Antileishmanial Activity of Pyrazolopyridine Derivatives and Their Potential as an Adjunct Therapy with Miltefosine” (J Med Chem, 2017).

Usually IC50 stands for the concentration that inhibits the measured activity by half. The term inhibition in vivo denotes the percentage by which the read-out fell short of the control. Broadly, the half-life is the time in which the quantity being followed falls by half. The inhibition is the relative decrease from the control value, in per cent. Low values mean little suppression, high ones strong suppression.

Series [1] deals with Leishmania donovani. In words: Antileishmanial activity against Leishmania donovani MHOM/IN/80/DD8 promastigote forms harboring luciferase gene after 72 hrs by Steady-Glo reagent based luminescence assay. In kind it is functional. Particulars: MHOM/IN/80/DD8, 72 h. The method, boiled down:
(§1)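 Exponential-phase Dd8-Luc promastigotes at 1×10^6/mL in M199 with 10% FBS, 24 °C, given 50 and 25 µM for 72 h. Vehicle 0.1% DMSO. Steady-Glo added 1:1, luminescence (RLU) read. IC50 from four-parameter Hill regression, derived only where inhibition exceeded 90%. Means of at least three independent experiments.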

Series [2] has as its system Leishmania donovani. Kind of series: Antileishmanial activity against Leishmania donovani MHOM/IN/80/DD8 promastigote forms harboring luciferase gene at 50 uM after 72 hrs by Steady-Glo reagent based luminescence assay relative to control. The format is functional. Particulars: MHOM/IN/80/DD8, 72 h, read-out: GI. The method, boiled down: as §1
The test system of series [3] is Mus musculus. In words: Toxicity in Balb/c mouse infected with Leishmania donovani amastigote forms assessed as changes in body weight at 12.5 to 200 mg/kg, ip administered for 5 consecutive days. In kind it is organism-based. Particulars: in vivo. The method, boiled down:
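L. donovani-infected BALB/c mice (15-day infection, 5 per group) dosed for five consecutive days: test compound 12.5–200 mg/kg i.p. in 8% DMSO, miltefosine orally in TDW, alone or in combination. Body weight followed after treatment.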

Series [4] relates to Leishmania donovani. In words: Antileishmanial activity against Leishmania donovani MHOM/IN/80/DD8 amastigote forms harboring luciferase gene infected in mouse J774 cells at 6.25 to 12.5 uM up to 4 days by Steady-Glo reagent based luminescence assay. The format is functional, cell-based. The method, boiled down:
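Infected J774 macrophages held at 37 °C with two-fold dilutions from 200 to 6.25 µM. Intracellular amastigote growth followed by luciferase activity in lysed macrophages, expressed as RLU, over time. Three independent experiments.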

The subject of series [5] is Mus musculus. In words: Restoration of T cell proliferation in Balb/c mouse splenocytes infected with Leishmania donovani amastigote forms at 25 mg/kg, ip co-treated with 5 mg/kg, po miltefosine administered for 5 consecutive days measured on day 4 post last treatment followed by soluble Leishmania donovani promastigote antigen-stimulation for 72 hrs by MTT assay relative to control. In kind it is functional. The method, boiled down: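 Splenocytes from treated infected BALB/c mice (day 4 or 7 post-treatment) isolated by Ficoll gradient, plated at 10^5/well in triplicate in phenol red-free RPMI 1640, stimulated with 5 μg/mL SLA for 72 h at 37 °C, 5% CO2. Proliferation read by MTT (0.5 mg/mL), formazan dissolved in DMSO, OD 540 nm.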
(Formazan colour is commonly taken as a measure of viable cells.)

Series [6] concerns Mus musculus. In words: Increase in TNFalpha level in Balb/c mouse splenocytes infected with Leishmania donovani amastigote forms at 25 mg/kg, ip co-treated with 5 mg/kg, po miltefosine administered for 5 consecutive days measured on day 4 post last treatment by sandwich ELISA relative to control. In kind it is functional. The method, boiled down: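 BALB/c mice infected with L. donovani (15 days); treatment for 5 consecutive days, test compound i.p. in 8% DMSO/water, miltefosine oral in TDW; sacrificed day 4 and day 7 post-treatment, n = 5 per group. Splenocytes (2×10^6) cultured 72 h in phenol red-free RPMI 1640 with 5 μg/mL SLA; supernatant cytokines by sandwich ELISA.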

The test system of series [7] is Leishmania donovani. Kind of series: Antileishmanial activity against Leishmania donovani MHOM/IN/80/DD8 amastigote forms harboring luciferase gene infected in mouse J774 cells at 50 uM after 72 hrs by Steady-Glo reagent based luminescence assay relative to control. In kind it is functional. Particulars: MHOM/IN/80/DD8, J774, 72 h, read-out: GI. The method, boiled down: (§2)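 Stationary-phase luciferase-expressing Dd8 promastigotes infected into J774 macrophages (4×10^4/mL seeded, 24 h, 37 °C, 5% CO2) at 1:8 macrophage:parasite for 24 h. Non-internalised parasites washed off. Compounds added at 50 and 25 µM in RPMI/10% FBS for 72 h. Lysis with Steady-Glo luciferin reagent plus PBS, luminescence read. Inhibition relative to untreated infected controls.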

For series [8], the system named is Leishmania donovani. Kind of series: Antileishmanial activity against Leishmania donovani amastigote forms infected in Balb/c mouse assessed as inhibition of parasitic burden in liver at 25 mg/kg, ip administered for 5 consecutive days measured on day 7 post last treatment by Giemsa staining based assay relative to control. Particulars: 168 h.
In series [9] the test system is Leishmania donovani. In words: Antileishmanial activity against Leishmania donovani MHOM/IN/80/DD8 amastigote forms harboring luciferase gene infected in mouse J774 cells at 25 uM after 72 hrs by Steady-Glo reagent based luminescence assay relative to control. The format is functional. Particulars: MHOM/IN/80/DD8, J774, 72 h, read-out: GI. The method, boiled down: as §2

Series [10] is described as follows: Half life in Swiss mouse at 50 mg/kg, po by LC-MS/MS analysis. Particulars: in vivo. In kind it is ADME, organism-based.
In series [11] the test system is Leishmania donovani. In words: Induction of apoptosis in Leishmania donovani MHOM/IN/80/DD8 promastigote forms assessed as cell rounding at 50 uM after 48 hrs by propidium iodide staining based fluorescent microscopic method. In kind it is functional.
Series [12] can be described thus: Half life in mouse liver S9 fractions at 1 mM in presence of NADPH by HPLC method. The format is ADME, tissue-based.
Series [13] relates to Leishmania donovani. In words: Antileishmanial activity against Leishmania donovani amastigote forms infected in Balb/c mouse assessed as inhibition of parasitic burden in spleen at 50 mg/kg, ip administered for 5 consecutive days measured 1 week post last treatment by Giemsa staining based assay relative to control. The format is functional. Particulars: 168 h.
Series [14] concerns Leishmania donovani. Kind of series: Antileishmanial activity against Leishmania donovani MHOM/IN/80/DD8 amastigote forms harboring luciferase gene infected in mouse J774 cells at 50 uM up to 72 hrs by Giemsa staining based assay relative to control. The format is functional. Particulars: MHOM/IN/80/DD8, J774, 72 h. The method, boiled down:
(§3)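 J774 macrophages in chamber slides infected with Dd8 promastigotes (1:10 cell:parasite in methods; 1:8 in legend) for 24 h, then treated 48 and 72 h. Cells methanol-fixed, stained with 20% Giemsa. Amastigotes per 100 macrophages counted against untreated infected controls.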

Series [15] in a line: Cytotoxicity against mouse J774 cells assessed as cell viability […] after 72 hrs by MTT assay relative to control. The format is cell-based. Particulars: read-out: Activity. The method, boiled down: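 Vero and J774 cells seeded at 1×10^5 per well for 24 h, then exposed 72 h to seven two-fold dilutions from 500 to 7.81 μM. MTT solution (5 mg/mL stock) added for 2 h at 37 °C, formazan dissolved in DMSO and read at 540 nm. CC50 derived by the Huber and Koella method.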

Series [16] concerns Leishmania donovani. Kind of series: Antileishmanial activity against Leishmania donovani MHOM/IN/80/DD8 promastigote forms harboring luciferase gene at 7.19 uM up to 72 hrs by MTT assay relative to control. Particulars: MHOM/IN/80/DD8, 72 h. The format is functional.
The subject of series [17] is Leishmania donovani. Kind of series: Antileishmanial activity against Leishmania donovani MHOM/IN/80/DD8 amastigote forms harboring luciferase gene infected in mouse J774 cells at 4.05 uM up to 72 hrs by Giemsa staining based assay relative to control. Particulars: MHOM/IN/80/DD8, J774, 72 h. The format is functional. The method, boiled down:
as §3

Series [18] has as its system Mus musculus. Kind of series: Increase in iNOS mRNA expression level in Balb/c mouse splenocytes infected with Leishmania donovani amastigote forms at 25 mg/kg, ip cotreated with 5 mg/kg, po miltefosine for 5 consecutive days measured on day 4 post last treatment by RT-PCR assay relative to control. In kind it is functional. The method, boiled down:
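Infected BALB/c mice dosed for 5 consecutive days (test compound i.p. in 8% DMSO, miltefosine oral), n = 5 per group; splenocytes taken day 4 and day 7 post-treatment. Total RNA extracted and iNOS mRNA quantified by real-time PCR, normalized to mouse β-actin, expressed as fold change over uninfected controls.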

The source made the active and inactive calls. The calls are words filed in the database; no cut-off is given here. A value given as a limit tells only on which side of the number the result lay.

Turning to `COc1ccc(C2C3=C(CCC3=O)Nc3c2c(-c2c[nH]c4ccccc24)nn3-c2ccc(Cl)c(Cl)c2)cc1OC` (stereo not drawn), the 50% inhibitory concentration (IC50) in the series on Leishmania donovani [1] is 7.19 µM. The results for the inhibition of growth at 50 µM in the series with Leishmania donovani [2] and in the series on Leishmania donovani [7] were 93.3% and 97.3%, respectively. In addition, the Activity result in the series with Mus musculus [3] is listed as “Non-Toxic”. Besides, the result in the series on Leishmania donovani [4] and in the series with Leishmania donovani [11] was Active. Moreover, the “fold change (FC)” value with Mus musculus [5] turned out to be 9.9; in the series on Mus musculus [6], 7.4; in the series with Mus musculus [18], 11.8. Further, the inhibition in vivo at 25 mg/kg in the series with Leishmania donovani [8] was > 48%. In addition, the inhibition of growth at 25 µM with Leishmania donovani [9] stood at 96.8%. Further, the half-life in series [10] was 4.81 h. In addition, the half-life at 1000 µM in series [12] was 0.841 h. For the same compound, the inhibition in vivo at 50 mg/kg with Leishmania donovani [13] was > 93%. In the series with Leishmania donovani [14], the inhibition at 50 µM is > 93%. The viability at 72 h in [15] is > 95%. The inhibition at 7.19 µM in the series on Leishmania donovani [16] was > 95%. In addition, the inhibition at 4.05 µM in the series with Leishmania donovani [17] is > 93%.
